For one data set, the system named is HOS. The data set is described as follows: Cytotoxicity against HOS cells assessed as reduction in ATP level after 48 hrs by luciferase reporter gene assay. Conditions: human. It is filed as cell-based. The gist of the method: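 HOS cells in DMEM with 5% FBS and 5% newborn calf serum, seeded 4000 per well the day before, exposed to compound for 48 h at 37 °C. Cells lysed and ATP measured with a luciferase (ATPlite) read-out. Signal normalized to untreated cells; CC50 from regression fit.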

Data set [1] deals with T1, Human immunodeficiency virus type 1 integrase (Human immunodeficiency virus 1, UniProt Q7ZJM1). The data set is described as follows: Inhibition of HIV-1 integrase-mediated 3'-processing activity using [32P]-labeled oligonucleotide as substrate after 2 hrs by densitometric analysis. In outline: (§1)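 400 nM integrase with 20 nM [γ-32P]-labeled DNA in 50 mM MOPS pH 7.2, 7.5 mM MgCl2, 14 mM 2-mercaptoethanol; compounds in DMSO. The substrate for 3′-processing was 21T/21B duplex, and for strand transfer the precleaved 19T/21B duplex. Reactions ran 2 h at 37 °C and were quenched with formamide/SDS loading buffer.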
T1 sequence (Q7ZJM1 whole entry): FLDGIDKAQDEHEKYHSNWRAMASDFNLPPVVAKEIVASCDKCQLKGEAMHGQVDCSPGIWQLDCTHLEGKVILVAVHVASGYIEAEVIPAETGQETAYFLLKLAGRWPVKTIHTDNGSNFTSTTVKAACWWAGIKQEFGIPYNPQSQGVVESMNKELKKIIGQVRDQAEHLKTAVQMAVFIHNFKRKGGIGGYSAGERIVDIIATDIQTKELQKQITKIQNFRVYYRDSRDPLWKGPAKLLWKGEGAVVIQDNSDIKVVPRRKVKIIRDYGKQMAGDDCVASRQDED

The target of data set [2] is T1, Human immunodeficiency virus type 1 integrase. The experiment in a line: Inhibition of HIV-1 integrase-mediated strand transfer activity using [32P]-labeled oligonucleotide as substrate after 2 hrs by densitometric analysis. The gist of the method:
as §1

In data set [3] the test system is Human immunodeficiency virus 1. The experiment in a line: Antiviral activity against wild-type Human immunodeficiency virus 1 infected in HOS cells preincubated for 3 hrs followed by viral infection measured after 48 hrs by luciferase reporter gene assay. It counts as functional, organism-based. The note with it: Human immunodeficiency virus 1, HOS. In outline: (§2)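 VSV-g-pseudotyped single-round HIV-1 luciferase vector (pNLNgoMIVR-ΔLUC; IN mutants made by site-directed mutagenesis), produced by 293T transfection. HOS cells seeded the day before, given compound over 10 μM to 0.0005 μM (11 serial dilutions), 3 h at 37 °C, then virus added; 48 h at 37 °C. Luciferase read-out normalized to no-compound infectivity; EC50 from regression fit.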

Data set [4] concerns Human immunodeficiency virus 1. The experiment in a line: Antiviral activity against Human immunodeficiency virus 1 harboring integrase N155H mutant infected in HOS cells preincubated for 3 hrs followed by viral infection measured after 48 hrs by luciferase reporter gene assay. It counts as functional, organism-based. Conditions: Human immunodeficiency virus 1, HOS. In outline: as §2

Data set [5] has as its system Human immunodeficiency virus 1. The data set is described as follows: Antiviral activity against Human immunodeficiency virus 1 harboring integrase Y143R mutant infected in HOS cells preincubated for 3 hrs followed by viral infection measured after 48 hrs by luciferase reporter gene assay. It counts as functional, organism-based. The note with it: Human immunodeficiency virus 1, HOS. The gist of the method: as §2

Data set [6] can be described thus: Selectivity index, ratio of CC50 for HOS cells to EC50 for wild-type Human immunodeficiency virus 1.
Data set [7] concerns Human immunodeficiency virus 1. The data set is described as follows: Antiviral activity against Human immunodeficiency virus 1 harboring integrase G140S/Q148H double mutant infected in HOS cells preincubated for 3 hrs followed by viral infection measured after 48 hrs by luciferase reporter gene assay. It is filed as functional, organism-based. Conditions: Human immunodeficiency virus 1, HOS. The gist of the method: as §2

Data set [8] relates to Human immunodeficiency virus 1. The data set is described as follows: Ratio of EC50 for Human immunodeficiency virus 1 harboring integrase G118R mutant to EC50 for wild-type Human immunodeficiency virus 1. It is filed as functional. In outline: (§3)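 VSV-g-pseudotyped single-round HIV-1 luciferase vectors, produced in 293T cells, carrying WT or site-directed mutant IN (G118R, Y143R, N155H, G140S+Q148H, E138K+Q148K). HOS cells were pretreated 3 h at 37 °C with compound (10 μM to 0.0005 μM, 11 serial dilutions), infected, and incubated 48 h. Luciferase signal was normalized to no-compound infectivity, and EC50 was taken from regression fit. Ratios were formed from these EC50s.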

Data set [9] deals with Human immunodeficiency virus 1. The data set is described as follows: Ratio of EC50 for Human immunodeficiency virus 1 harboring integrase N155H mutant to EC50 for wild-type Human immunodeficiency virus 1. It is filed as functional.
Data set [10] has as its system Human immunodeficiency virus 1. The experiment in a line: Ratio of raltegravir EC50 to compound EC50 for Human immunodeficiency virus 1 harboring integrase G140S/Q148H double mutant. It counts as functional. In outline:
as §3

Data set [11] concerns Human immunodeficiency virus 1. The experiment in a line: Ratio of raltegravir EC50 to compound EC50 for Human immunodeficiency virus 1 harboring integrase Y143R mutant. It counts as functional. In outline:
as §3

Data set [12] concerns Human immunodeficiency virus 1. The data set is described as follows: Ratio of raltegravir EC50 to compound EC50 for Human immunodeficiency virus 1 harboring integrase N155H mutant. It is filed as functional. In outline:
as §3

For data set [13], the system named is Human immunodeficiency virus 1. The data set is described as follows: Ratio of raltegravir EC50 to compound EC50 for Human immunodeficiency virus 1 harboring integrase E138K/Q148K double mutant. It counts as functional. In outline:
as §3

SMILES strings stand for the structures.

For the compound `Cc1nnc(C(=O)NC(C)(C)c2nc(C(=O)NCc3ccc(F)cc3)c(O)c(=O)n2C)o1`, in the data set with HOS, the CC50 was over 100000 nM.
Consider `O=C(NCc1ccc(F)cc1F)c1cc2ccccc2n(O)c1=O`, for which the results for the IC50 in data set [1] and in data set [2] were over 333000 nM and 19700 nM, respectively.
In the case of `COc1cccc2cc(C(=O)NCc3ccc(F)cc3F)c(=O)n(O)c12`, the IC50 in [1] and in [2] was over 333000 nM throughout.
For the compound `O=C(NCc1ccc(F)c(Cl)c1)c1c(O)c2cccnc2n(O)c1=O`, the EC50 was 35 nM in data set [3], 148 nM in data set [4], 54 nM in [5] and 489 nM in data set [7]. The results for the IC50 in data set [1] and in data set [2] were 4700 nM and 27 nM, respectively. Moreover, the CC50 with HOS came to 102000 nM. Moreover, in [6], the selectivity ratio is 2910.
As for `O=C(NCc1ccc(F)c(F)c1)c1c(O)c2cccnc2n(O)c1=O`, the EC50 came to 20 nM in data set [3], 189 nM in data set [4], 45 nM in data set [5] and 507 nM in data set [7]. Moreover, the results for the IC50 in data set [1] and in [2] were 3600 nM and 40 nM, respectively. The CC50 in the data set on HOS is 192000 nM. In data set [6], the selectivity ratio came out at 9600.
Regarding `O=C(NCc1ccc(F)cc1F)c1c(O)c2cccnc2n(O)c1=O`, the EC50 in [3] turned out to be 6.2 nM; in [4], 31 nM; in data set [5], 11 nM; in data set [7] it was 308 nM. For the same compound, the IC50 in data set [1] turned out to be 1200 nM; in data set [2] it was 55 nM. Moreover, the “Ratio EC50” value in [8] is 6; in [9], 5; in data set [10], 10; in data set [11], 10; in [12] it was 10; in data set [13] it was 10. Moreover, the CC50 in the data set on HOS worked out at 137000 nM. Also, the selectivity ratio in [6] came to 22100.
As to `O=C(NCc1ccc(F)c(Cl)c1)c1c(O)c2cccnc2[nH]c1=O`, the IC50 is 125000 nM in [1] and 7800 nM in data set [2].
The like results for `O=C(NCc1ccc(F)c(F)c1)c1c(O)c2cccnc2[nH]c1=O` were, in that order, 93000 nM and 8100 nM.
The matching figures for `O=C(NCc1ccc(F)cc1F)c1c(O)c2cccnc2[nH]c1=O`: over 333000 nM and 7100 nM.
The like results for `O=C(NCc1ccc(F)c(Cl)c1)c1cc2cccc(O)c2n(O)c1=O` were, in that order, 17000 nM and 530 nM.
For `O=C(NCc1ccc(F)c(F)c1)c1cc2cccc(O)c2n(O)c1=O`, the IC50 was found to be 24000 nM in [1] and 780 nM in data set [2].
The like results for `O=C(NCc1ccc(F)cc1F)c1cc2cccc(O)c2n(O)c1=O` were, in that order, 43000 nM and 18000 nM.
`O=C(NCc1ccc(F)c(Cl)c1)c1cc2cccnc2n(O)c1=O`: the EC50 in [3] amounted to 38 nM; in [4], 90 nM; in data set [5] it was 34 nM. The IC50 in [1] amounted to 9400 nM; in data set [2], 14 nM. The CC50 in the data set on HOS was over 250000 nM. The selectivity ratio in data set [6] is over 6580.
With `O=C(NCc1ccc(F)c(F)c1)c1cc2cccnc2n(O)c1=O`, the results for the EC50 in [3], in [4] and in data set [5] were 62 nM, 2200 nM and 40 nM, respectively. The IC50 in data set [1] is 13600 nM; in data set [2] it was 17 nM. Further, in the data set with HOS, the CC50 is over 250000 nM. Moreover, the selectivity ratio in data set [6] was over 4030.
Turning to `O=C(NCc1ccc(F)cc1F)c1cc2cccnc2n(O)c1=O`, the EC50 in data set [3] worked out at 5.1 nM; in [4], 134 nM; in data set [7], 438 nM. In addition, the IC50 in data set [1] amounted to 6100 nM; in data set [2], 41 nM. In addition, the CC50 in the data set with HOS is over 250000 nM. Moreover, the “Ratio EC50” value in data set [9] came to 26. Moreover, the selectivity ratio in data set [6] is over 49000.

Source of the values: ChEMBL document CHEMBL3124837, “Bicyclic 1-hydroxy-2-oxo-1,2-dihydropyridine-3-carboxamide-containing HIV-1 integrase inhibitors having high antiviral potency against cells harboring raltegravir-resistant integrase mutants” (J Med Chem, 2014).
